From ChEMBL document CHEMBL1123538, “Inhibitors of human purine nucleoside phosphorylase. Synthesis, purine nucleoside phosphorylase inhibition, and T-cell cytotoxicity of 2,5-diaminothiazolo[5,4-d]pyrimidin-7(6H)-one and 2,5-diaminothiazolo[4,5-d]pyrimidin-7(6H)-one. Two thio isosteres of 8-aminoguanine” (J Med Chem, 1986)

Tests used:
MOLT-4 [1] = assay: Cytotoxicity was evaluated against human MOLT-4 T-lymphoblasts (absence of 10 uM 2'-deoxyguanosine (Wo/GdR)); assay type: functional, cell-based
Outline: (§1)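 Cell growth measured as [3H]thymidine uptake. Lines kept in RPMI 1640 with 10% heat-inactivated fetal calf serum, L-glutamine and penicillin-streptomycin; assay run in RPMI 1640 plus 10% heat-inactivated horse serum.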

Homo sapiens [2] = species: Homo sapiens; assay: Cytotoxicity was evaluated against human MGL-8 B -lymphoblasts (Presence of 10 uM 2'-deoxyguanosine (W/GdR)); assay type: functional; conditions: MGL8; outline: as §1
MOLT-4 [3] = assay: Cytotoxicity was evaluated against human MOLT-4 T-lymphoblasts (presence of 10 uM 2'-deoxyguanosine (W/GdR)); assay type: functional, cell-based; outline: as §1
[4] = target: T1, Purine nucleoside phosphorylase (Homo sapiens, UniProt P00491); assay: Compound was evaluated for 50% inhibition of purine nucleoside phosphorylase activity by was measured by the conversion of [8-14C]-inosine to [8-14C]-hypoxanthine; assay type: functional
T1 sequence (P00491 whole entry): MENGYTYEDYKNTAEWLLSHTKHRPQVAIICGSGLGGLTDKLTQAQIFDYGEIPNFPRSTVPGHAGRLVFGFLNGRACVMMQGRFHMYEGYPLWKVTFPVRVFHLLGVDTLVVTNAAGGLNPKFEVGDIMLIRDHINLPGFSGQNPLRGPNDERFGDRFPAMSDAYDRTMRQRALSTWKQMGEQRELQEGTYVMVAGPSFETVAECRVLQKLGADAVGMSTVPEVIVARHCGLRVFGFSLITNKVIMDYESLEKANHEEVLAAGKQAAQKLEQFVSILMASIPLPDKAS

Homo sapiens [5] = species: Homo sapiens; assay: Cytotoxicity was evaluated against human MGL-8 B -lymphoblasts (absence of 10 uM 2'-deoxyguanosine (Wo/GdR)); assay type: functional; conditions: MGL8; outline: as §1

IC50 [4] [µM]	SMILES	IC50 (MOLT-4 [1]) [µM]	IC50 (Homo sapiens [2]) [µM]	IC50 (MOLT-4 [3]) [µM]	IC50 (Homo sapiens [5]) [µM]
~330	Nc1nc2nc(N)sc2c(=O)[nH]1	> 50	> 50	> 50	> 50
1.55	Nc1nc2[nH]c(N)nc2c(=O)[nH]1 [8-AMINOGUANINE]	~400	> 500	2.35	> 500
142	Nc1nc2sc(N)nc2c(=O)[nH]1	> 50	> 50	> 50	> 50
–	Nc1nc(O)c2nc(N)n([C@@H]3O[C@H](CO)[C@@H](O)[C@H]3O)c2n1	~500	> 500	3.25	> 500
